Test results from ChEMBL document CHEMBL4184148 (Bioorg Med Chem Lett, 2017).

What was measured:
[1] = molecular target: SNF-related serine/threonine-protein kinase (Homo sapiens) (UniProt Q9NRH2); assay: Binding affinity to wild-type human partial length SNRK (M1 to E339 residues) expressed in HEK293 cells at 1 uM by Kinomescan method relative to control; format: cell-based
[2] = molecular target: NT-3 growth factor receptor (Homo sapiens) (UniProt Q16288); assay: Binding affinity to wild-type human partial length TRKC (Q531 to G825 residues) expressed in HEK293 cells at 1 uM by Kinomescan method relative to control; format: cell-based
[3] = molecular target: Serine/threonine-protein kinase 17A (Homo sapiens) (UniProt Q9UEE5); assay: Binding affinity to wild-type human partial length DRAK1 (R32 to E363 residues) expressed in Escherichia coli BL21 at 1 uM by Kinomescan method relative to control
[4] = molecular target: Casein kinase I isoform epsilon (Homo sapiens) (UniProt P49674); assay: Binding affinity to wild-type human full length CSNK1E (M1 to K416 residues) expressed in Escherichia coli BL21 at 1 uM by Kinomescan method relative to control
Summary of the method: (§1)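 Run as one kinome-wide competition binding panel with each compound at a single fixed concentration. Results were plotted as a kinome-wide selectivity map.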

[5] = molecular target: cGMP-dependent protein kinase 2 (Homo sapiens) (UniProt Q13237); assay: Binding affinity to wild-type human partial length PRKG2 (S422 to F762 residues) expressed in HEK293 cells at 1 uM by Kinomescan method relative to control; format: cell-based
[6] = molecular target: Calcium/calmodulin-dependent protein kinase type 1G (Homo sapiens) (UniProt Q96NX5); assay: Binding affinity to wild-type human partial length CAMK1G (M1 to A342 residues) expressed in Escherichia coli BL21 at 1 uM by Kinomescan method relative to control
[7] = molecular target: Rhodopsin kinase GRK1 (Homo sapiens) (UniProt Q15835); assay: Binding affinity to wild-type human full length GRK1 (M1 to S563 residues) expressed in HEK293 cells at 1 uM by Kinomescan method relative to control; format: cell-based; summary of the method: as §1
[8] = molecular target: Activin receptor type-2A (Homo sapiens) (UniProt P27037); assay: Binding affinity to wild-type human ACVR2A (V171 to T499 residues) expressed in Escherichia coli BL21 at 1 uM by Kinomescan method relative to control
[9] = molecular target: Mitogen-activated protein kinase 9 (Homo sapiens) (UniProt P45984); assay: Binding affinity to wild-type human full length JNK2 (M1 to Q382 residues) expressed in HEK293 cells at 1 uM by Kinomescan method relative to control; format: cell-based; summary of the method: as §1
[10] = molecular target: Serine/threonine-protein kinase N1 (Homo sapiens) (UniProt Q16512); assay: Binding affinity to wild-type human partial length PKN1 (E598 to C948 residues) expressed in Escherichia coli BL21 at 1 uM by Kinomescan method relative to control
[11] = molecular target: Serine/threonine-protein kinase ULK2 (Homo sapiens) (UniProt Q8IYT8); assay: Binding affinity to wild-type human partial length ULK2 (M1 to S301 residues) expressed in HEK293 cells at 1 uM by Kinomescan method relative to control; format: cell-based
[12] = molecular target: Mitogen-activated protein kinase 7 (Homo sapiens) (UniProt Q13164); assay: Binding affinity to wild-type human partial length ERK5 (M1 to A409 residues) expressed in Escherichia coli BL21 at 1 uM by Kinomescan method relative to control
[13] = molecular target: Mitogen-activated protein kinase 10 (Homo sapiens) (UniProt P53779); assay: Binding affinity to wild-type human partial length JNK3 (V28 to Q422 residues) expressed in HEK293 cells at 1 uM by Kinomescan method relative to control; format: cell-based
[14] = molecular target: Serine/threonine-protein kinase TBK1 (Homo sapiens) (UniProt Q9UHD2); assay: Binding affinity to wild-type human full length TBK1 (M1 to L729 residues) expressed in HEK293 cells at 1 uM by Kinomescan method relative to control; format: cell-based
[15] = molecular target: Proto-oncogene tyrosine-protein kinase ROS (Homo sapiens) (UniProt P08922); assay: Binding affinity to wild-type human partial length ROS1 (A1921 to N2240 residues) expressed in Escherichia coli BL21 at 1 uM by Kinomescan method relative to control
[16] = molecular target: MAP kinase-interacting serine/threonine-protein kinase 1 (Homo sapiens) (UniProt Q9BUB5); assay: Binding affinity to wild-type human full length MKNK1 (M1 to L424 residues) expressed in HEK293 cells at 1 uM by Kinomescan method relative to control; format: cell-based; summary of the method: as §1
[17] = molecular target: Ephrin type-B receptor 1 (Homo sapiens) (UniProt P54762); assay: Binding affinity to wild-type human partial length EPHB1 (P589 to T911 residues) expressed in Escherichia coli BL21 at 1 uM by Kinomescan method relative to control
[18] = molecular target: Casein kinase I isoform alpha-like (Homo sapiens) (UniProt Q8N752); assay: Binding affinity to wild-type human full length CSNK1A1L (M1 to N337 residues) expressed in Escherichia coli BL21 at 1 uM by Kinomescan method relative to control; summary of the method: as §1
[19] = molecular target: Dual specificity testis-specific protein kinase 1 (Homo sapiens) (UniProt Q15569); assay: Binding affinity to wild-type human full length TESK1 (R37 to S626 residues) expressed in Escherichia coli BL21 at 1 uM by Kinomescan method relative to control
Summary of the method: (§2)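 Kinome-wide competition binding panel run by an outside provider, with each compound tested at a single concentration. Activity is read against the kinase panel.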

[20] = molecular target: Hormonally up-regulated neu tumor-associated kinase (Homo sapiens) (UniProt P57058); assay: Binding affinity to wild-type human partial length HUNK (A31 to K354 residues) expressed in Escherichia coli BL21 at 1 uM by Kinomescan method relative to control
[21] = molecular target: Serine/threonine-protein kinase WNK1 (Homo sapiens) (UniProt Q9H4A3); assay: Binding affinity to wild-type human partial length WNK1 (Q194 to A490 residues) expressed in HEK293 cells at 1 uM by Kinomescan method relative to control; format: cell-based
[22] = molecular target: RAC-gamma serine/threonine-protein kinase (Homo sapiens) (UniProt Q9Y243); assay: Binding affinity to wild-type human partial length AKT3 expressed in Escherichia coli BL21 at 1 uM by Kinomescan method relative to control; summary of the method: as §2
[23] = molecular target: Tyrosine-protein kinase ABL1 (Homo sapiens) (UniProt P00519); assay: Binding affinity to wild-type human non-phosphorylated ABL1 (S229 to K512 residues) expressed in HEK293 cells at 1 uM by Kinomescan method relative to control; format: cell-based
[24] = molecular target: Tyrosine-protein kinase JAK1 (Homo sapiens) (UniProt P23458); assay: Binding affinity to wild-type human partial length JAK1 JH2 pseudokinase domain (R537 to D855 residues) expressed in HEK293 cells at 1 uM by Kinomescan method relative to control; format: cell-based
[25] = molecular target: Ephrin type-B receptor 3 (Homo sapiens) (UniProt P54753); assay: Binding affinity to wild-type human partial length EPHB3 (Q599 to T928 residues) expressed in Escherichia coli BL21 at 1 uM by Kinomescan method relative to control

Serine/threonine-protein kinase WNK1 (Homo sapiens), sequence (Q9H4A3 whole entry, looked up, the tested form may be a part): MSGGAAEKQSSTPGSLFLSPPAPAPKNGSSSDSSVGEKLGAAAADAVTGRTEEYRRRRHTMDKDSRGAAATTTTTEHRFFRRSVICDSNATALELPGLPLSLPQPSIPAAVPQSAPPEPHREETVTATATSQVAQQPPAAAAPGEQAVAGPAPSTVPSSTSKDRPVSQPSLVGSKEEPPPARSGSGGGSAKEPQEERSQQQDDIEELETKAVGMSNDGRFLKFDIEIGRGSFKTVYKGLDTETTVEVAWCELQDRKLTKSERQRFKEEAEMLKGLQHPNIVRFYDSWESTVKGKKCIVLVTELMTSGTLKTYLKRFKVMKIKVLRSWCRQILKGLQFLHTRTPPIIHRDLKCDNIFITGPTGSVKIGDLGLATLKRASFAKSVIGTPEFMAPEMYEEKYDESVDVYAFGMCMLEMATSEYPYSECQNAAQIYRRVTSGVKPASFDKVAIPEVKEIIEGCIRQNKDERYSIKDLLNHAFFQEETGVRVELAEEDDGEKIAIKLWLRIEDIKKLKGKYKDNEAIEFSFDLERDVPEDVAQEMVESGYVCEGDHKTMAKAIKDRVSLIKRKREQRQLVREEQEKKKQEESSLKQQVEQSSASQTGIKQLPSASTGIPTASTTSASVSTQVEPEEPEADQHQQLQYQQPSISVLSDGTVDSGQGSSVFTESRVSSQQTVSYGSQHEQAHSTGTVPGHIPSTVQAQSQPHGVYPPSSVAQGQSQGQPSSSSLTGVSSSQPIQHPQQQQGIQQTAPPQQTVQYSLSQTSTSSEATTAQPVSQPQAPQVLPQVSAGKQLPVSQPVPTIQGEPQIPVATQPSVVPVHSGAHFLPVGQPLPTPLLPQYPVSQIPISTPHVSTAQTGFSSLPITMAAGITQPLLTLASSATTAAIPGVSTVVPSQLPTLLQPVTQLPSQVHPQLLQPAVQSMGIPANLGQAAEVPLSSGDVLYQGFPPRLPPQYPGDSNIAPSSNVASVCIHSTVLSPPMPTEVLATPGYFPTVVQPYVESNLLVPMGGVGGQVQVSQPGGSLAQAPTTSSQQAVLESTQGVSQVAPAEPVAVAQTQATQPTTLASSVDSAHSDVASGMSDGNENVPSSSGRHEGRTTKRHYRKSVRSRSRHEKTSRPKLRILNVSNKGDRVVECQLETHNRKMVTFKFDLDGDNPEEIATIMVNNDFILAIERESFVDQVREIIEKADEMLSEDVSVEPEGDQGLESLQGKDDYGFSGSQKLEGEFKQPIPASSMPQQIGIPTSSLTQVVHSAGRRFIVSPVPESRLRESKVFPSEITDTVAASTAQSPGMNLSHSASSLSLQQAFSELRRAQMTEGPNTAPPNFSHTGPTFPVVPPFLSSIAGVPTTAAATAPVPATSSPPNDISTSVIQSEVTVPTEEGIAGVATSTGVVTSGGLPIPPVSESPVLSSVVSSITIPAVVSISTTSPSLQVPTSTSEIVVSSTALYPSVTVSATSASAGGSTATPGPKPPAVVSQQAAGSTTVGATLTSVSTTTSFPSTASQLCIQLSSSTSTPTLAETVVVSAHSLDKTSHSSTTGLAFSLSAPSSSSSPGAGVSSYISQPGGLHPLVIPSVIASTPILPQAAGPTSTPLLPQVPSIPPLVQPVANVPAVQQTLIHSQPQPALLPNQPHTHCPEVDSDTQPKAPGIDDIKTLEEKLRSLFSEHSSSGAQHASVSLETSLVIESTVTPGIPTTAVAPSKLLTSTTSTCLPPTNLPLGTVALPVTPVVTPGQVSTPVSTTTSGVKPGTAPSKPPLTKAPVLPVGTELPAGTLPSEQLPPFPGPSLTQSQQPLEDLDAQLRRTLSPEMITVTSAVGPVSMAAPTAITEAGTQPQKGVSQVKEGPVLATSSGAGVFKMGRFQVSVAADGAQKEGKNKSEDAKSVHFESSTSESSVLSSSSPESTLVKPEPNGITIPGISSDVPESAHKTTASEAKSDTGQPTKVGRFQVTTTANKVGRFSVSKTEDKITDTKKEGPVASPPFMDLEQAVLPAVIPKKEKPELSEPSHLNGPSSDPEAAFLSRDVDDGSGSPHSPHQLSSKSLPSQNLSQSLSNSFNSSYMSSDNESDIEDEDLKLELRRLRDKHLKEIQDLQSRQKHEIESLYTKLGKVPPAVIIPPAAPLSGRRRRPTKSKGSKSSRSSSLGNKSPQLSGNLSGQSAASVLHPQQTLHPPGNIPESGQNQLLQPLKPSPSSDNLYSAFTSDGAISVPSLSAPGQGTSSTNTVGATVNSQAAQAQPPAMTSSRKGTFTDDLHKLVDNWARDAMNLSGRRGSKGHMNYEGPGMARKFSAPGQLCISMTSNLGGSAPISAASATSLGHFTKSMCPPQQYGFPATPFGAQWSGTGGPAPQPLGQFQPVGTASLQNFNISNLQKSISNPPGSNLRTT
Proto-oncogene tyrosine-protein kinase ROS (Homo sapiens), sequence (P08922 whole entry, the tested form may be a part): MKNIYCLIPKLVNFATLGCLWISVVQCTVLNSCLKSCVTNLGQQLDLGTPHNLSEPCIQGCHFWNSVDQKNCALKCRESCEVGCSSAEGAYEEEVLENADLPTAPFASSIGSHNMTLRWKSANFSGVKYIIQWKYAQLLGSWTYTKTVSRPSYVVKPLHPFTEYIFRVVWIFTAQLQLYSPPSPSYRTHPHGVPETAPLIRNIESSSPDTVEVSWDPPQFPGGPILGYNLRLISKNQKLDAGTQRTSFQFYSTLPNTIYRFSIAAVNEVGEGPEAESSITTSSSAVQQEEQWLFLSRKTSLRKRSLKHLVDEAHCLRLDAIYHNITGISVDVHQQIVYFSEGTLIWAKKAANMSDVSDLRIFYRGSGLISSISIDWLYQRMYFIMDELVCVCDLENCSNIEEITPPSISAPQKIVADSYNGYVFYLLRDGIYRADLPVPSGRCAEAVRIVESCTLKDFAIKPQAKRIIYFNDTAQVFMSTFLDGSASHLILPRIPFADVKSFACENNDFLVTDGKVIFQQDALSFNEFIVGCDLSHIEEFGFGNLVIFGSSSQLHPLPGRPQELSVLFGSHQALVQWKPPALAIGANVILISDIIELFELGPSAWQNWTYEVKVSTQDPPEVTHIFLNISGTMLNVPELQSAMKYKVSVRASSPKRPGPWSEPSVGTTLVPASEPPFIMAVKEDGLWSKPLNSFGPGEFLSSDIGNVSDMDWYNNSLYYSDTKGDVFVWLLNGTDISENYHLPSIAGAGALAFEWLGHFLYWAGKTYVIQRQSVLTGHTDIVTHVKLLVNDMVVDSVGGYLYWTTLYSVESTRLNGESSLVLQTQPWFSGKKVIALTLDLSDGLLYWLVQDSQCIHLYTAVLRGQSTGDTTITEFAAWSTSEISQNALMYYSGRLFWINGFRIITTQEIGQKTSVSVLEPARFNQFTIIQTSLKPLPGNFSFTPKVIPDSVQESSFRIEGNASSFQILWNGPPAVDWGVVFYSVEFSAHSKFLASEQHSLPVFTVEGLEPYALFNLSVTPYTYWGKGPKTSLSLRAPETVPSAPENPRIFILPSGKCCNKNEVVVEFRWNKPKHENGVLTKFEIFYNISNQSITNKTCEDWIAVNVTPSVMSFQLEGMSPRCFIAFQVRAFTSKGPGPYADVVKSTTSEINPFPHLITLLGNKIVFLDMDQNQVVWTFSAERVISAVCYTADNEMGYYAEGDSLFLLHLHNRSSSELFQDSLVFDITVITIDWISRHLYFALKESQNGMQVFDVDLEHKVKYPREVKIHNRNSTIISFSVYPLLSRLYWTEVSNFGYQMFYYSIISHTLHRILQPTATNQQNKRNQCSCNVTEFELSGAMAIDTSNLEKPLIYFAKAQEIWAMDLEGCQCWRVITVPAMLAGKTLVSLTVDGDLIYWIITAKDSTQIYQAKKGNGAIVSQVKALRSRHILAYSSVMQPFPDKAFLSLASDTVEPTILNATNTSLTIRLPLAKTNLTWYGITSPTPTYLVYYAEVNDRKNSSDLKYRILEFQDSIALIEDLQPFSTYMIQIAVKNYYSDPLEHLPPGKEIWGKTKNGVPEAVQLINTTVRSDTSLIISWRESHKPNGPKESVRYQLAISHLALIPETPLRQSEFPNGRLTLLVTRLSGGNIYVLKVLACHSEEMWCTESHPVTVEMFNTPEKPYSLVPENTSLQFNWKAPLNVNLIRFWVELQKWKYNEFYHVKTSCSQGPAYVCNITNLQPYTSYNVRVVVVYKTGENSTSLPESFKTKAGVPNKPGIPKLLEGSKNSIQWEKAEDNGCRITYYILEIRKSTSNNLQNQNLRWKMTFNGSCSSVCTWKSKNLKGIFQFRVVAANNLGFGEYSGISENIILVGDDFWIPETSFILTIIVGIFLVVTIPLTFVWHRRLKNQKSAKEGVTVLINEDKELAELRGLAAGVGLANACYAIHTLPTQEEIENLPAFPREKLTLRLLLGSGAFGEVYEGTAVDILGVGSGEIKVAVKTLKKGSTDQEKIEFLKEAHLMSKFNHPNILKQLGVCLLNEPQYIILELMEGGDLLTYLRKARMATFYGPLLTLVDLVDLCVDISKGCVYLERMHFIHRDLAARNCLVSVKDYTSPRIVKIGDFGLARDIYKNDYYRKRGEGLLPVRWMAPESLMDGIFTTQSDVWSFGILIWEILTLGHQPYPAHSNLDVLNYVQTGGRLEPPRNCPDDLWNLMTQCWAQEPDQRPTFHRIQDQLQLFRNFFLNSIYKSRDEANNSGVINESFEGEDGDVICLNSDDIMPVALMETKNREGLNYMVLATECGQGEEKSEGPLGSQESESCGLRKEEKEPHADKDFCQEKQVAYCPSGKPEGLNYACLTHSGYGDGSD
Casein kinase I isoform epsilon (Homo sapiens), sequence (P49674 whole entry, looked up, the tested form may be a part, canonical isoform): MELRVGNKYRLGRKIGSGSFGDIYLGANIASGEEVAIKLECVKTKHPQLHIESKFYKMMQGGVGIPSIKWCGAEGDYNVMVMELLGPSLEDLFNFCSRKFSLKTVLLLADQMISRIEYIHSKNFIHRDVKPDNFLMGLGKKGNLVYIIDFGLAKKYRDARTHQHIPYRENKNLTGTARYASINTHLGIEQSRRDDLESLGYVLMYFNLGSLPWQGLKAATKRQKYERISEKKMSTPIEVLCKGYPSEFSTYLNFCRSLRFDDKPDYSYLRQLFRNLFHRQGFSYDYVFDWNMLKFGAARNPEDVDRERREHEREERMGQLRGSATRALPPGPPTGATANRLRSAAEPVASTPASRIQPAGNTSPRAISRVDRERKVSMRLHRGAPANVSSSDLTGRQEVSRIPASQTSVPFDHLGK

Molecule CCC(=O)Nc1ccc(C(=O)Nc2ccc(Nc3ncc4c(n3)N(C)c3ccc(C)cc3C(=O)N4C)cc2)cc1 has an Activity [1] of 75%, an Activity [2] of 89% and an Activity [3] of 100%. The Activity [4] was 94%, the Activity [5] was 84% and the Activity [6] was 100%. For the same molecule, the Activity [7] was 76%, the Activity [8] was 100% and the Activity [9] was 91%. For the same molecule, the Activity [10] was 100%, the Activity [11] was 82% and the Activity [12] was 97%. It also gave an Activity [13] of 92%, an Activity [14] of 74% and an Activity [15] of 81%. The Activity [16] was 96%, the Activity [17] was 80% and the Activity [18] was 97%. It also gave an Activity [19] of 100%, an Activity [20] of 91% and an Activity [21] of 100%. The Activity [22] was 100%, the Activity [23] was 67% and the Activity [24] was 79%. For the same molecule, the Activity [25] was 88%.
With C=CC(=O)Nc1ccc(C(=O)Nc2ccc(Nc3ncc4c(n3)N(C)c3ccc(C)cc3C(=O)N4C)cc2)cc1 the Activity [1] was 100%, the Activity [2] was 100% and the Activity [3] was 93%. For the same molecule, the Activity [4] was 100%, the Activity [5] was 88% and the Activity [6] was 100%. It also gave an Activity [7] of 73%, an Activity [8] of 100% and an Activity [9] of 92%. For the same molecule, the Activity [10] was 82%, the Activity [11] was 94% and the Activity [12] was 86%. For the same molecule, the Activity [13] was 100%, the Activity [14] was 94% and the Activity [15] was 98%. The Activity [16] was 95%, the Activity [17] was 92% and the Activity [18] was 95%. It also gave an Activity [19] of 100%, an Activity [20] of 100% and an Activity [21] of 100%. For the same molecule, the Activity [22] was 83%, the Activity [23] was 77% and the Activity [24] was 100%. The Activity [25] was 89%.
